SDO1 yeast rescue: growth rescue of sdo1-depleted yeast, primary screen, S. cerevisiae, bone marrow failure model | S. cerevisiae sdo1-depleted JHY4D growth rescue, OD600 30 h; stronger effect = higher value; pdr5 snq2 efflux-pump mutant strain | AID 817, 2007 | z-score at 10 µM | 0.21% of 140,000 active;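 active = z-score above 3 at both the 24 hr and the 30 hr optical density reads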
NF-kB expr up: activators of NF-kB expression in neurons, primary screen, cell-based, HTS. fold change at 12.5 µM. human neuronal cells, NF-kB reporter expression; stronger effect = higher value. 1.6% of 190,000 active; in the data active = fold change above about 3.3
STAT1 activator: STAT1 signaling activators, primary screen, cell-based, HTS, luciferase reporter. NIH 3T3 STAT1-luciferase reporter, IFN-gamma, luminescence; 100% = IFN-gamma alone, no compound. activation (% of control), % at 5.5 µM. 2.6% of 200,000 active. AID 932, 2007;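 active = activation above the screen-wide mean activation plus 3 SD, cut at about 130% in these data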
FLuc inh counter: firefly luciferase enzyme inhibitors, primary screen, artefact control for luciferase-based inhibitor screens, biochemical, luminescence, ATPLite; 10 min; inhibition, % at 10 µM; 1.5% of 200,000 active; AID 1006, 2008;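 active = inhibition above about 50% when tested at 10 µM, limit read from the data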
Target sequence (P08659 whole entry, looked up): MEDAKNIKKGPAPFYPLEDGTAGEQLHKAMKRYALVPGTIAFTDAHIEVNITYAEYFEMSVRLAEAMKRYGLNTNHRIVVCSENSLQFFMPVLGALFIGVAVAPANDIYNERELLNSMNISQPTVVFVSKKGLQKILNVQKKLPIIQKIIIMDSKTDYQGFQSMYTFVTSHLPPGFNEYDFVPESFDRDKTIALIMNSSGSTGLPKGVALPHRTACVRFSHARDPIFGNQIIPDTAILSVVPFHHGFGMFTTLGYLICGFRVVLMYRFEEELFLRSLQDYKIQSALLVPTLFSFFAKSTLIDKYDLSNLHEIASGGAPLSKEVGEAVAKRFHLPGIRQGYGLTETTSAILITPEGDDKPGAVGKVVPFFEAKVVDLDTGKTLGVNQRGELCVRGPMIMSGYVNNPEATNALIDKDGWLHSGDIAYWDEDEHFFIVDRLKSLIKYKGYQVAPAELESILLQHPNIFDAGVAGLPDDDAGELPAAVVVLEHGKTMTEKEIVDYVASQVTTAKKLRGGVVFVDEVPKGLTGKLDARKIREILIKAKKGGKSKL
FLuc act counter: FLuc activators, initial screening, artefact control for FLuc-dependent activation tests, biochemical, ATPlite luminescence; ATPlite luciferase biochemical, 10 min; 0 = ATP-free wells, 1 = DMSO control; activation factor at 10 µM; 200,000 tested, under 10 active;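 active = luciferase activation factor, scaled between plate controls, of at least 2 with compound at 10 µM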
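Material: Luciferase/luciferin reagent mix; Doses: test compounds dosed from 2 mM stocks in 100% DMSO; Schedule: 10 min incubation after luciferase reagent addition, room temperature; Measured by: luminescence from luciferase reaction; Read-out: luminescence gain marking luciferase activators.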
APP 5'UTR act: activators of APP 5'UTR luciferase reporter, primary screen, SH-SY5Y cells; SH-SY5Y APP 5'UTR luciferase reporter, luminescence; zero percent = DMSO vehicle wells; activation, % at 2 µM; 1% of 190,000 active; AID 1276, 2008;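 active = activation above a set limit, based on mean plus 3 SD of controls, cut at about 140% in these data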
SDO1 rescue DR: SDO1-depleted yeast growth rescue, concentration-response, diseases of bone marrow failure, JHY4D, OD600 | 44% of 440 active | OD recovery (concentration not given with the values) | S. cerevisiae JHY4D (SDO1-depleted) growth rescue, 30 h; stronger effect = higher value; efflux-deficient strain, SNQ2 and PDR5 mutated | shares compounds with SDO1 yeast rescue;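 active = yeast growth recovered at 30 hours, either rising with dose fitted slope above 0.001 or with average optical density gain above 0.07, some results past the limit were not filed as active; inactive = growth falling with dose or no effect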
Of the large screens only hits and unclear results are named; the others gave an inactive call (follow-up assays come after a bar, where shown). This is a sample that favours compounds with a hit; in the whole collection about 4.3% have one here.

OCC1(Cc2cccc(F)c2)CCN(Cc2ccc3cccc(F)c3n2)CC1	none (no result: SDO1 yeast rescue)
Cc1ccc(S(=O)(=O)Nc2ccccc2/C=N/c2nc3ccccc3n2C)cc1	none
COc1ccccc1NC(=O)C1CCCN(S(=O)(=O)c2cnc[nH]2)C1 (configuration not stated)	none | SDO1 rescue DR inactive
CCC(CC)C(=O)Nc1cc(C(=O)OC)ccc1C(=O)OC	SDO1 yeast rescue 10.1 | SDO1 rescue DR inactive
CCCCC(=O)Nc1cc(NC(=O)CC)ccc1Cl	SDO1 yeast rescue 3.4 | SDO1 rescue DR inactive
Cc1ccc(CNC(=O)CCCn2c(=O)[nH]c3ccccc3c2=O)cc1	SDO1 yeast rescue 8.92 | SDO1 rescue DR inactive
COc1ccc(/C=C/C(=O)c2ccoc2)cc1	none
CCC(C)/C(C)=N/NC(=O)CNS(=O)(=O)c1ccc([N+](=O)[O-])cc1 (configuration not stated)	none (no result: SDO1 yeast rescue)
O=c1c2cnn(-c3ccccc3)c2ncn1Cc1ccccc1F	SDO1 yeast rescue 9.46 | SDO1 rescue DR inactive
CCOc1ccc(CCNC(=O)C2CCN(C(=O)N(C)C)CC2)cc1OCC	none | SDO1 rescue DR inactive
Cc1cc(Cl)c(OCCCNCc2ccccc2)c(Br)c1	SDO1 yeast rescue 4.22 | SDO1 rescue DR inactive
Cc1nn(-c2ccccc2)c(C)c1NC(=O)c1cccs1	SDO1 yeast rescue 3.28 | SDO1 rescue DR 0.0648
Cc1nnc(NC(=O)CSc2ncnc3c2cnn3-c2ccccc2C)s1	none | SDO1 rescue DR inactive
CCOC(=O)c1ccc(COc2ccc(C(C)C)cc2)o1	none (no result: SDO1 yeast rescue)
O=C(NCc1ccc2c(c1)OCO2)c1cc(-c2ccc(Cl)cc2Cl)on1	none | SDO1 rescue DR inactive
COC(=O)c1cc(NC(=O)/C=C/c2ccc3c(c2)OCO3)cc(C(=O)OC)c1	none
CCCCN(C)C(=O)c1cc2cc3ccc(OC)cc3nc2s1	SDO1 yeast rescue 15.7, FLuc inh counter 84.7, APP 5'UTR act 188.4 | SDO1 rescue DR 0.0758
Nc1ccc(O)c(-c2nc3ccccc3s2)c1	none
Cc1nc2ccc(NC(=O)CCS(=O)(=O)c3ccccc3)cc2s1	none
CCN(CC)S(=O)(=O)c1ccc(-c2nnc(SCC(=O)Nc3ccc(OC)c(OC)c3)o2)cc1	none | SDO1 rescue DR inactive
O=C(C1CCCCC1)N1CCN(C(=O)C2CCCCC2)CC1	SDO1 yeast rescue 10.8 | SDO1 rescue DR inactive
CN(Cc1ccccc1)C(=S)Nc1ccc(OC(F)F)cc1	SDO1 yeast rescue 9.06 | SDO1 rescue DR inactive
CCn1c(SCC(=O)NC2CCS(=O)(=O)C2)nnc1-c1ccccc1 (configuration not stated)	none (no result: SDO1 yeast rescue)
COc1ccc(N(CC(=O)Nc2cccc(N(C)S(C)(=O)=O)c2)S(=O)(=O)c2ccccc2)cc1Cl	none (no result: SDO1 yeast rescue)
COC(=O)[C@H](C)NC(=O)COc1ccccc1	SDO1 yeast rescue 3.82 (no result: APP 5'UTR act) | SDO1 rescue DR inactive
CCOc1ccc2nc(NC(=O)c3cnc(C)cn3)sc2c1	none
Cc1cc(C)c(NC(=S)N2CCC(N(C)CC3CCCO3)CC2)c(C)c1 (configuration not stated)	SDO1 yeast rescue 3.65 | SDO1 rescue DR 0.0961
C=C(C)C(=O)OC1(C(F)(F)F)Oc2cc(C)ccc2NC1=O (configuration not stated)	none
CCC(=O)NC1(C(F)(F)F)C(=O)Nc2c1c(=O)[nH]c(=O)n2Cc1ccco1 (configuration not stated)	SDO1 yeast rescue 14.8 | SDO1 rescue DR inactive
O=C(NCc1ccccc1Cl)c1ccccc1CCc1ccccc1	SDO1 yeast rescue 7.09 | SDO1 rescue DR 0.0821
COc1ccc(NC(=O)C2CCCCN2S(=O)(=O)c2ccc(F)cc2)cc1 (configuration not stated)	none | SDO1 rescue DR inactive
O=C(Nc1ccccc1)N(O)c1ccc(Cl)cc1	SDO1 yeast rescue 3.32 | SDO1 rescue DR 0.081
Cc1ccc(CSc2ncnc3ccccc23)cc1	none (no result: SDO1 yeast rescue)
CCOC(=O)c1c(N)sc(C(N)=O)c1C	none
CN1CC=C2C(C#N)=C(N)C(C#N)(C#N)[C@H](c3ccoc3)[C@H]2C1	SDO1 yeast rescue 3.42 | SDO1 rescue DR inactive
CCN(Cc1ccccc1)c1ccc(/C=N/N2CCOCC2)cc1	none
O=C(c1cccc(Br)c1)c1cn(-c2ccccc2)nc1C(=O)c1ccccc1	none
Cc1cc(C(=O)COC(=O)Cc2n[nH]c(=O)c3ccccc23)c(C)n1-c1ccc2c(c1)OCCO2	none
O=C(CSc1nnc(-c2ccco2)n1Cc1ccco1)NCc1cccs1	SDO1 yeast rescue 6.45 | SDO1 rescue DR 0.071
COc1ccccc1NC(=O)c1nn(-c2cccc(C(F)(F)F)c2)ccc1=O	SDO1 yeast rescue 7.24 | SDO1 rescue DR inactive
Cn1nnnc1SCC(=O)NC1CCCCC1	none | SDO1 rescue DR inactive
Cc1cccc(NC(=S)N2CCN(S(=O)(=O)c3cccc(F)c3)CC2)c1	none (no result: SDO1 yeast rescue)
CC(C)NC(=O)C1CCCN(S(C)(=O)=O)C1 (configuration not stated)	none | SDO1 rescue DR inactive
COc1ccc(N/C=C2/CCCCC2=O)cc1	none
Cc1ccc2c(C)c(C(=O)Nc3cccnc3)oc2c1	none
CCOC(=O)c1cnc2ccc(C)cc2c1Sc1ccc(F)cc1	SDO1 yeast rescue 13.2 | SDO1 rescue DR 0.0975
O=C(COC(=O)/C=C/c1ccc(S(=O)(=O)N2CCOCC2)cc1)NC1CCCCCCC1	none (no result: SDO1 yeast rescue)
O=C(CCCN1C(=O)c2ccccc2C1=O)NCC1CCCO1 (configuration not stated)	none | SDO1 rescue DR inactive
CCOC(=O)c1c(NC(=O)COC(=O)c2ccncc2)sc(C)c1C	none (no result: SDO1 yeast rescue)
COCCNC(=O)C(=O)NCC1OCCN1C(=O)c1ccc(Cl)cc1 (configuration not stated)	SDO1 yeast rescue 11.1 | SDO1 rescue DR inactive
O=c1c2ccccc2cnn1-c1nc2ccccc2[nH]1	FLuc inh counter 98 (no result: SDO1 yeast rescue)
Cc1ccc(N(CC(=O)NCCc2ccc(F)cc2)S(=O)(=O)c2ccc(Cl)c([N+](=O)[O-])c2)c(C)c1	none
O=C1COc2ccc(C(=O)COC(=O)CNC(=O)c3ccco3)cc2N1	none (no result: SDO1 yeast rescue)
Cn1c(=O)c2[nH]c(CNCc3ccccc3Cl)nc2n(C)c1=O	none | SDO1 rescue DR inactive

Screens from PubChem.
